Source: ChEMBL document CHEMBL4052589, “Discovery of Imidazo[1,2-a]pyridine Ethers and Squaramides as Selective and Potent Inhibitors of Mycobacterial Adenosine Triphosphate (ATP) Synthesis” (J Med Chem, 2017)
Values after ≈ are worked out from the molar mass of the structure shown. Active and inactive are the calls of the source. No cut-off for these calls is given here.

Key:
[1] = Inhibition of ATP synthase in Mycobacterium smegmatis inverted membrane vesicles using NADH as substrate incubated for 60 mins by luciferin-luciferase reaction based bioluminescence assay; design: species or system Mycolicibacterium smegmatis
Summary of the method: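 ATP made by oxidative phosphorylation in M. smegmatis inverted membrane vesicles (IMVs), driven by NADH with ADP and Pi as ATP synthase substrates. ATP was read by luminescence. IC50 was taken from dose-response testing.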

[2] = test system: Mycobacterium tuberculosis; assay: Antimycobacterial activity against Mycobacterium tuberculosis H37Rv by turbidometric method; assay type: functional
Summary of the method: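 MIC taken as the minimum concentration inhibiting M. tuberculosis growth by 80%.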

[3] = test system: Mycolicibacterium smegmatis; assay: Inhibition of oxygen consumption in Mycobacterium smegmatis inverted membrane vesicles lacking cytochrome bc1 complex treated between 250 to 450 secs post NADH addition; assay type: functional
[4] = test system: Mycolicibacterium smegmatis; assay: Inhibition of cytochrome c oxidase in Mycobacterium smegmatis inverted membrane vesicles lacking cytochrome-bd complex assessed as reduction of oxygen consumption treated between 250 to 450 secs post NADH addition
[5] = test system: Mycolicibacterium smegmatis; assay: Selectivity ratio of IC50 for NADH dependent ATP synthesis in Mycobacterium smegmatis inverted membrane vesicles lacking cytochrome-bc1 complex to IC50 for cytochrome c oxidase in Mycobacterium smegmatis inverted membrane vesicles assessed as decrease in NADH dependent ATP synthesis
[6] = test system: Mycolicibacterium smegmatis; assay: Selectivity ratio of IC50 for NDH2 in Mycobacterium smegmatis inverted membrane vesicles using NADH as substrate to IC50 for SDH in Mycobacterium smegmatis inverted membrane vesicles using succinate as substrate
[7] = Lipophilicity, log D of compound; assay type: physicochemical; conditions: octanol/water
[8] = Selectivity index, ratio of IC50 for human THP1 cells to MIC for Mycobacterium tuberculosis H37Rv; assay type: toxicity; conditions: read-out: Selectivity Index
Summary of the method: (§1)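 Cytotoxicity index is MMIC divided by M. tuberculosis MIC. MMIC is the minimum concentration inhibiting A549 or THP1 proliferation by 50%. MIC is the concentration giving 80% growth inhibition.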

[9] = Selectivity index, ratio of IC50 for human A549 cells to MIC for Mycobacterium tuberculosis H37Rv; assay type: toxicity; conditions: read-out: Selectivity Index; summary of the method: as §1
[10] = test system: Mycobacterium tuberculosis; assay: Bactericidal activity against Mycobacterium tuberculosis H37Rv; assay type: functional
Plasma [11] = assay: Drug uptake in BALB/c mouse plasma at 100 mg/kg, po in presence of pan CYP inhibitor ABT by LC-MS/MS method; assay type: ADME, organism-based; conditions: in vivo
Plasma [12] = assay: Ratio of free plasma concentration in BALB/c mouse infected with Mycobacterium tuberculosis H37Rv in absence of pan CYP inhibitor ABT to presence of pan CYP inhibitor ABT; assay type: ADME
Mus musculus = assay: Time required for free plasma concentration to maintain above in vitro MIC for Mycobacterium tuberculosis H37Rv in BALB/c mouse infected with Mycobacterium tuberculosis H37Rv at 100 mg/kg, po in presence of pan CYP inhibitor ABT
[13] = test system: Mycobacterium tuberculosis; assay: Antimycobacterial activity against Mycobacterium tuberculosis H37Rv infected in BALB/c mouse assessed as bacterial growth inhibition at 100 to 200 mg/kg, po qd administered […] for 2 weeks; assay type: functional, organism-based

Compound	IC50 [1] [nM]	MIC80 [2] [µM]	other results
Cc1ccc2nc(-c3ccc(F)cc3)c(OCCCN3CCN(c4ccccc4)CC3)n2c1	50	< 0.8	–
Cc1ccc2nc(-c3ccccc3)c(OCCCN3CCN(C)CC3)n2c1	6400	> 200	–
Cc1ccc2nc(-c3ccc(F)cc3)c(OCCNS(=O)(=O)c3ccc(F)c(Cl)c3)n2c1	400	3.1 (≈ 1.48 µg/mL)	–
Fc1ccc(OCCOc2c(-c3ccccc3)nc3ccc(Cl)cn23)cc1	40	< 1	inhibition [3]: inactive; inhibition [4]: Active
Cc1ccc2nc(-c3ccc(F)cc3)c(OCCCOc3ccc(C)nc3C)n2c1	90	6.3 (≈ 2.55 µg/mL)	–
COCCCOc1c(-c2ccccc2)nc2ccccn12	18900	> 15	–
Cc1ccc2nc(-c3ccccc3)c(OCCOc3ccc(F)cc3)n2c1	50	< 1	inhibition [3]: inactive; inhibition [4]: Active
COc1nc2ccc(Br)cc2cc1[C@@H](c1ccccc1)[C@@](O)(CCN(C)C)c1cccc2ccccc12	–	–	inhibition [3]: inactive; Ratio IC50 [5]: 2; Ratio IC50 [6]: 1.5; inhibition [4]: inactive
Clc1ccc2nc(-c3ccccc3)c(OCCN3CCOCC3)n2c1	36100	> 200	logD [7]: 3.3; Selectivity ratio [8]: 0.5; Selectivity ratio [9]: 0.5
CO[C@H]1/C=C/O[C@@]2(C)Oc3c(C)c(O)c4c(O)c(c(/C=N/N5CCN(C)CC5)c(O)c4c3C2=O)NC(=O)/C(C)=C\C=C\[C@H](C)[C@H](O)[C@@H](C)[C@@H](O)[C@@H](C)[C@H](OC(C)=O)[C@@H]1C [RIFAMPIN]	–	0.004 (≈ 0.00329 µg/mL)	–
Clc1ccc2nc(-c3ccccc3)c(OCCCOc3ccccc3)n2c1	< 20	< 0.5	MBC [10]: > 100 µM
Cc1ccc2nc(-c3ccc(F)cc3)c(OCCCNc3cnc(C)c(Br)c3)n2c1	210	0.8 (≈ 0.375 µg/mL)	–
O=c1c(NCc2ccccn2)c(-c2ccc(C(F)(F)F)cc2)c1=O	300	6.2 (≈ 2.06 µg/mL)	–
Cc1ccc2nc(-c3ccc(F)cc3)c(OCCCNc3ccc(F)c(C)c3)n2c1	5	0.03 (≈ 0.0122 µg/mL)	Drug uptake (Plasma [11]): Active; MBC [10]: > 100 µM
O=c1c(NCc2cnccn2)c(-c2ccc(N3CCOCC3)cc2)c1=O	770	3.12 to 12.5 (≈ 1.09 to 4.38 µg/mL)	–
CC(Nc1c(-c2ccc(N3CCOCC3)cc2)c(=O)c1=O)c1ccccn1 (configuration not stated)	> 25000	> 100	–
O=c1c(NCc2ccccc2)c(-c2ccc(N3CCOCC3)cc2)c1=O	> 100000	> 100	–
COc1ncc(NCCCOc2c(-c3ccc(F)cc3)nc3ccc(C)cn23)cc1C	80	< 0.8	–

Compound	IC50 [1] [nM]	MIC80 [2] [µM]	other results
Cc1ccc2nc(-c3ccc(F)cc3)c(OCCCNc3ccc(F)c(C)n3)n2c1	60	< 0.5	MBC [10]: > 100 µM
Cc1cnc(CNc2c(-c3ccc(C(F)(F)F)cc3)c(=O)c2=O)cn1	8400	50 (≈ 17.4 µg/mL)	–
Cc1ccc2nc(-c3ccccc3)c(OCCCOc3ccccc3)n2c1	30	< 0.5	inhibition [3]: inactive; inhibition [4]: Active
Cc1ccc2nc(-c3ccc(F)cc3)c(OCCCOc3cncc(F)c3)n2c1	60	< 0.6	–
Cc1ccc2nc(-c3ccc(F)cc3)c(OCCCNS(=O)(=O)c3ccc(F)cc3)n2c1	700	1.6 (≈ 0.732 µg/mL)	–
Cc1ccc2nc(-c3ccc(F)cc3)c(OCCNC(=O)c3ccc(C)nc3)n2c1	7200	> 200	–
c1ccc(OCCCOc2c(-c3ccccc3)nc3ccccn23)cc1	130	1.6 (≈ 0.551 µg/mL)	–
Cc1ccc2nc(-c3ccc(F)cc3)c(OCCOc3ccc(F)cc3)n2c1	20	3.1 (≈ 1.18 µg/mL)	inhibition [3]: inactive; inhibition [4]: Active
Fc1ccc(OCCOc2c(-c3ccccc3)nc3ccccn23)cc1	80	< 0.8	–
O=c1c(NCc2ccc(-c3ccccc3)cn2)c(-c2ccc(N3CCOCC3)cc2)c1=O	9500	> 100	–
Cc1ccc2nc(-c3ccc(F)cc3)c(OCCCOc3ccc(C)nc3)n2c1	< 20	< 0.8	–
N#Cc1ccc2nc(-c3ccccc3)c(OCCCOc3ccccc3)n2c1	> 100000	> 250	–
N#Cc1ccc(-c2c(NCc3ccccn3)c(=O)c2=O)cc1	66600	100 (≈ 28.9 µg/mL)	–
Cc1ccc2nc(-c3ccc(F)cc3)c(OCCNCc3ccc(C)c(F)c3)n2c1	70	0.6 (≈ 0.244 µg/mL)	–
Cc1ccc2nc(-c3ccc(F)cc3)c(OCCCOc3cncnc3)n2c1	5600	6.9 (≈ 2.61 µg/mL)	inhibition [3]: inactive; inhibition [4]: Active
O=c1c(NCc2ccccn2)c(-c2ccc(N3CCOCC3)cc2)c1=O	30	0.5 to 0.8 (≈ 0.175 to 0.28 µg/mL)	Ratio (Plasma [12]): 300; Time (Mus musculus): 15 h; growth inhibition (GI) [13]: Active
NNC(=O)c1ccncc1 [ISONIAZID]	–	0.02 (≈ 0.00274 µg/mL)	–
Cc1ccc2nc(-c3ccc(F)cc3)c(OCCCOc3cccnc3)n2c1	160	< 0.9	–
